Converted amounts (≈) assume the structure as drawn. The source made the active and inactive calls. No cut-off for these calls is given here.
Columns and labels:
RXF 393 = assay: Growth inhibition of human RXF393 cells at 10 uM incubated for 48 hrs by sulforhodamine B assay; format: functional, cell-based
How it was run: (§1)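 NCI 60-line panel, single 10 μM dose. Cells were grown in RPMI-1640 with 5% FBS and 2 mM L-glutamine and pre-incubated 24 h before compound addition (DMSO stock). Exposure was 48 h at 37 °C, 5% CO2. Cells were fixed with cold TCA (10% final), stained with 0.4% SRB, bound dye dissolved in 10 mM Tris base, A515 read. Growth was taken relative to time-zero and untreated control plates.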

A498 = assay: Growth inhibition of human A498 cells at 10 uM incubated for 48 hrs by sulforhodamine B assay; format: functional, cell-based
How it was run: (§2)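 NCI 60-cell-line screen at a single 10 µM dose. Cells in RPMI-1640 with 5% FBS and 2 mM L-glutamine, pre-incubated 24 h, then treated for 48 h at 37 °C. TCA fixation, sulforhodamine B staining, absorbance at 515 nm. Percentage growth calculated against time-zero and untreated controls.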

CAKI-1 = assay: Growth inhibition of human Caki1 cells at 10 uM incubated for 48 hrs by sulforhodamine B assay; format: functional, cell-based; how it was run: as §2
Candida albicans = assay: Growth inhibition of Candida albicans ATCC 10231 at 62.5 ug/ml incubated for 48 hrs under dark condition by broth microdilution method relative to control; format: functional; conditions: ATCC 10231, 48 h, read-out: GI
How it was run: (§3)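 CLSI M27-A3 broth microdilution in RPMI-1640, DMSO ≤1%. Inoculum 1-5 × 10^3 CFU/mL. Incubated 48 h at 30 °C, dark. % inhibition = 100 − (OD405 test − sterility control)/(OD405 growth control − sterility control), with growth and sterility control wells. Triplicate.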

HT-29 = assay: Growth inhibition of human HT-29 cells at 10 uM incubated for 48 hrs by sulforhodamine B assay; format: functional, cell-based; how it was run: as §1
Cryptococcus neoformans [1] = assay: Growth inhibition of Cryptococcus neoformans ATCC 32264 at 62.5 ug/ml incubated for 48 hrs under dark condition by broth microdilution method relative to control; format: functional; conditions: ATCC 32264, 48 h, read-out: GI; how it was run: as §3
MCF7 = assay: Growth inhibition of human MCF7 cells at 10 uM incubated for 48 hrs by sulforhodamine B assay; format: functional, cell-based; how it was run: as §1
DU-145 = assay: Growth inhibition of human DU145 cells at 10 uM incubated for 48 hrs by sulforhodamine B assay; format: functional, cell-based; how it was run: as §2
OVCAR-5 = assay: Growth inhibition of human OVCAR5 cells at 10 uM incubated for 48 hrs by sulforhodamine B assay; format: functional, cell-based; how it was run: as §1
MDA-MB-231 = assay: Growth inhibition of human MDA-MB-231 cells at 10 uM incubated for 48 hrs by sulforhodamine B assay; format: functional, cell-based; how it was run: as §1
Plasmodium falciparum = assay: Antiplasmodial activity against chloroquine-sensitive Plasmodium falciparum 3D7 assessed as reduction in parasitic LDH activity after 48 hrs by Malstat reagent based […] method; format: functional; conditions: 3D7, 48 h
How it was run: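 Unsynchronized P. falciparum 3D7 at 0.5% parasitemia and 1% hematocrit in RPMI with 3% Albumax II. Exposed to 100, 25, 6.25 and 1.56 µg/mL for 48 h at 37 °C under 90% N2/5% CO2/5% O2. After three freeze-thaw cycles, LDH measured with Malstat and NBT/PES, 1 h in the dark, read at 650 nm. IC50 by Probit; triplicate, ≥2 experiments.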

Leishmania panamensis = assay: Antileshmanial activity against EpiR/GFP fused Leishmania panamensis MHOM/CO/87/UA140 intracellular amastigotes infected in human […] cells after 72 hrs by flow cytometric method; format: functional, cell-based; conditions: MHOM/CO/87/UA140, 72 h
How it was run: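 PMA-treated U-937 cells (3 × 10^5 cells/mL) infected with stationary-phase GFP L. panamensis promastigotes (15:1), 3 h at 34 °C, then washed. After 24 h, compounds added at 50, 12.5, 3.125 and 0.78 µg/mL for 72 h at 37 °C. EC50 by Probit; triplicate, two experiments.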

Pseudomonas aeruginosa = assay: Antibacterial activity against Pseudomonas aeruginosa ATCC 27853 after 24 hrs by resazurin dye based microdilution assay; format: functional; conditions: ATCC 27853, 24 h
How it was run: (§4)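 MIC taken as the lowest concentration giving visible inhibition and/or by resazurin (1 mg/mL). Gentamicin was the control. Run in duplicate, repeated at least three times.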

Staphylococcus aureus = assay: Antibacterial activity against methicillin-sensitive Staphylococcus aureus ATCC 25923 after 24 hrs by resazurin dye based microdilution assay; format: functional; conditions: ATCC 25923, 24 h; how it was run: as §4
BT-549 = assay: Growth inhibition of human BT549 cells at 10 uM incubated for 48 hrs by sulforhodamine B assay; format: functional, cell-based; how it was run: as §2
HL-60(TB) = assay: Growth inhibition of human HL-60(TB) cells at 10 uM incubated for 48 hrs by sulforhodamine B assay; format: functional, cell-based
How it was run: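 NCI 60-line single-dose screen at 10 μM, 48 h. Cells in RPMI-1640 with 5% FBS and 2 mM L-glutamine at 37 °C, 5% CO2. Growth measured by TCA fixation and SRB staining (515 nm), relative to time-zero and untreated control wells.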

Escherichia coli = assay: Antibacterial activity against Escherichia coli ATCC 25922 after 24 hrs by resazurin dye based microdilution assay; format: functional; conditions: ATCC 25922, 24 h; how it was run: as §4
PC-3 = assay: Growth inhibition of human PC3 cells at 10 uM incubated for 48 hrs by sulforhodamine B assay; format: functional, cell-based; how it was run: as §1
786-0 = assay: Growth inhibition of human 786-0 cells at 10 uM incubated for 48 hrs by sulforhodamine B assay; format: functional, cell-based; how it was run: as §2
SF-268 = assay: Growth inhibition of human SF268 cells at 10 uM incubated for 48 hrs by sulforhodamine B assay; format: functional, cell-based; how it was run: as §1
T47D = assay: Growth inhibition of human T47D cells at 10 uM incubated for 48 hrs by sulforhodamine B assay; format: functional, cell-based
How it was run: (§5)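 NCI-60 single-dose screen at 10 µM for 48 h. Cells were grown in RPMI-1640 with 5% FBS and 2 mM L-glutamine and preincubated 24 h before compound. Time-zero plates were TCA-fixed at compound addition. After exposure, cells were TCA-fixed, stained with SRB and read at 515 nm. Percentage growth was calculated against time-zero and untreated-control absorbances.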

Trypanosoma cruzi = assay: Antitrypanosomal activity against Trypanosoma cruzi Tulahuen intracellular amastigote harboring LacZ infected in human U937 cells after 72 hrs by CPRG/Nonidet reagent based spectrophotometric method; format: functional, cell-based; conditions: U-937, 72 h
How it was run: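 U-937 cells at 2.5 × 10^5 cells/mL in RPMI-1640 with 10% serum and 0.1 µg/mL PMA were infected with β-galactosidase-transfected Tulahuen epimastigotes at 5 parasites per cell. Infected cells were exposed to 50, 12.5, 3.125 and 0.78 µg/mL for 72 h. CPRG (100 uM) and 0.1% Nonidet P-40 were added for 3 h, read at 570 nm. EC50 by Probit. Triplicate, at least two experiments; benznidazole as reference.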

NCI-H226 = assay: Growth inhibition of human NCI-H226 cells at 10 uM incubated for 48 hrs by sulforhodamine B assay; format: functional, cell-based; how it was run: as §1
Cryptococcus neoformans [2] = assay: Growth inhibition of Cryptococcus neoformans ATCC 32264 at 250 ug/ml incubated for 48 hrs under dark condition by broth microdilution method relative to control; format: functional; conditions: ATCC 32264, 48 h, read-out: GI; how it was run: as §3
UACC-62 = assay: Growth inhibition of human UACC62 cells at 10 uM incubated for 48 hrs by sulforhodamine B assay; format: functional, cell-based; how it was run: as §5

Row | Compound | growth inhibition (GI) (RXF 393) | growth inhibition (GI) (A498) | growth inhibition (GI) (CAKI-1) | inhibition of growth at 62.5 µg/mL (Candida albicans) | growth inhibition (GI) (HT-29) | inhibition of growth at 62.5 µg/mL (Cryptococcus neoformans [1]) | growth inhibition (GI) (MCF7) | growth inhibition (GI) (DU-145) | growth inhibition (GI) (OVCAR-5) | growth inhibition (GI) (MDA-MB-231) | EC50 (Plasmodium falciparum) | EC50 (Leishmania panamensis) | MIC (Pseudomonas aeruginosa) | MIC (Staphylococcus aureus) | growth inhibition (GI) (BT-549) | growth inhibition (GI) (HL-60(TB)) | MIC (Escherichia coli) | growth inhibition (GI) (PC-3) | growth inhibition (GI) (786-0) | growth inhibition (GI) (SF-268) | other results
1 | Clc1ccc(C2=NN(c3ccccc3)C(c3cccc(Nc4ccnc5cc(Cl)ccc45)c3)C2)cc1 (stereo not given) | inactive | inactive | inactive | 7.77% | inactive | 0% | inactive | inactive | inactive | inactive | 11.7 µg/mL (≈ 23 µM) | 11.7 µg/mL (≈ 22.9 µM) | > 1000 µg/mL | > 1000 µg/mL | inactive | inactive | > 1000 µg/mL | inactive | inactive | inactive | growth inhibition (GI) (T47D): inactive; EC50 (Trypanosoma cruzi): 16.2 µg/mL (≈ 31.8 µM); growth inhibition (GI) (NCI-H226): inactive; inhibition of growth at 250 µg/mL (Cryptococcus neoformans [2]): 19.8%; growth inhibition (GI) (UACC-62): inactive
2 | COc1cc(C2=NN(c3ccc(Cl)cc3)C(c3cccc(Nc4ccnc5cc(Cl)ccc45)c3)C2)cc(OC)c1OC (stereo not given) | inactive | inactive | inactive | 12.2% | inactive | 17.1% | inactive | inactive | inactive | inactive | 44.6 µg/mL (≈ 74.3 µM) | 21.3 µg/mL (≈ 35.5 µM) | > 1000 µg/mL | > 1000 µg/mL | inactive | inactive | > 1000 µg/mL | inactive | inactive | inactive | growth inhibition (GI) (T47D): inactive; EC50 (Trypanosoma cruzi): 22.6 µg/mL (≈ 37.7 µM); growth inhibition (GI) (NCI-H226): inactive; inhibition of growth at 250 µg/mL (Cryptococcus neoformans [2]): 21.7%; growth inhibition (GI) (UACC-62): inactive
3 | Clc1ccc(C2=NN(c3ccc(Cl)cc3)C(c3cccc(Nc4ccnc5cc(Cl)ccc45)c3)C2)cc1 (stereo not given) | inactive | inactive | inactive | 11.8% | inactive | 25.8% | inactive | inactive | inactive | inactive | 10.3 µg/mL (≈ 18.9 µM) | 91.4 µg/mL (≈ 168 µM) | > 1000 µg/mL | > 1000 µg/mL | inactive | inactive | > 1000 µg/mL | inactive | inactive | inactive | growth inhibition (GI) (T47D): inactive; EC50 (Trypanosoma cruzi): 55.8 µg/mL (≈ 103 µM); growth inhibition (GI) (NCI-H226): inactive; inhibition of growth at 250 µg/mL (Cryptococcus neoformans [2]): 53%; growth inhibition (GI) (UACC-62): inactive
4 | Clc1ccc(C2=NN(c3cc(Cl)cc(Cl)c3)C(c3cccc(Nc4ccnc5cc(Cl)ccc45)c3)C2)cc1 (stereo not given) | inactive | inactive | inactive | 13.8% | inactive | 1.2% | inactive | inactive | inactive | inactive | 11.3 µg/mL (≈ 19.6 µM) | 12 µg/mL (≈ 20.8 µM) | > 1000 µg/mL | > 1000 µg/mL | inactive | inactive | > 1000 µg/mL | inactive | inactive | inactive | growth inhibition (GI) (T47D): inactive; EC50 (Trypanosoma cruzi): 19.1 µg/mL (≈ 33 µM); growth inhibition (GI) (NCI-H226): inactive; inhibition of growth at 250 µg/mL (Cryptococcus neoformans [2]): 8.42%; growth inhibition (GI) (UACC-62): inactive
